{"source": "ChEMBL document CHEMBL4257499", "about": "“Triazole-diindolylmethane conjugates as new antitubercular agents: synthesis, bioevaluation, and molecular docking” (Medchemcomm, 2018)", "key": {"Bacillus subtilis": {"tested_on": "Bacillus subtilis", "experiment": "Antibacterial activity against Bacillus subtilis NCIM 2079 at 3 ug/ml after 8 hrs relative to control", "format": "functional", "procedure,_shortened": "(§1)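 Cultures grown to OD600 of 1, then set at 0.1 OD600 and exposed to compound at 3 µg/mL for 8 h at 37 °C. Ampicillin was the positive control. Activity is reported as % inhibition.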"}, "[1]": {"tested_on": "Mycobacterium tuberculosis", "experiment": "Antimycobacterial activity against dormant stage of Mycobacterium tuberculosis H37Ra ATCC 25177 at 3 to 30 ug/ml by XRMA relative to control", "format": "functional", "procedure,_shortened": "(§2)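 Mtb H37Ra, from a -80 °C stock subcultured once in liquid medium, grown in M. pheli minimal medium (KH2PO4, trisodium citrate, MgSO4, asparagine, glycerol; pH 6.6) in 96-well plates. Primary screen at 30, 10 and 3 µg/mL. XTT reduction menadione read-out at 470 nm against cell-free blank. % inhibition = (control − compound)/(control − blank) × 100, with DMSO-vehicle wells as 100% growth. Duplicates.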"}, "[2]": {"tested_on": "Mycobacterium tuberculosis", "experiment": "Antimycobacterial activity against active stage of Mycobacterium tuberculosis H37Ra ATCC 25177 at 3 to 30 ug/ml by XRMA relative to control", "format": "functional", "procedure,_shortened": "as §2"}, "[3]": {"tested_on": "Mycobacterium tuberculosis", "experiment": "Antimycobacterial activity against active stage of Mycobacterium tuberculosis H37Ra ATCC 25177 by XRMA", "format": "functional, organism-based", "procedure,_shortened": "(§3)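 Mtb H37Ra in M. pheli medium (pH 6.6) in 96-well plates. XTT reduction menadione read-out at 470 nm, with DMSO vehicle as 100% growth. MIC derived from the dose-response curve. Duplicates, average ± standard deviation.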"}, "[4]": {"tested_on": "Mycobacterium tuberculosis", "experiment": "Antimycobacterial activity against dormant stage of Mycobacterium tuberculosis H37Ra ATCC 25177 by XRMA", "format": "functional, organism-based", "procedure,_shortened": "as §3"}, "Staphylococcus aureus": {"tested_on": "Staphylococcus aureus", "experiment": "Antibacterial activity against Staphylococcus aureus NCIM 2010 at 3 ug/ml after 8 hrs relative to control", "format": "functional", "procedure,_shortened": "as §1"}}, "note": "Activity calls are given as the source filed them. The calls are words filed in the database; no cut-off is given here."}
{"smiles": "Clc1ccc(-n2cc(C(c3c[nH]c4ccc(Br)cc34)c3c[nH]c4ccc(Br)cc34)nn2)cc1", "values": [{"measurement": "Activity", "setting": "Bacillus subtilis", "value": ">70", "unit": "%"}, {"measurement": "Activity", "setting": "[1]", "value": ">88.22", "unit": "%"}, {"measurement": "Activity", "setting": "[2]", "value": ">88.22", "unit": "%"}]}
{"smiles": "COc1ccc(-n2cc(C(c3c[nH]c4ccccc34)c3c[nH]c4ccccc34)nn2)cc1", "values": [{"measurement": "Activity", "setting": "[1]", "value": "Active"}, {"measurement": "Activity", "setting": "[2]", "value": "Active"}]}
{"smiles": "O=[N+]([O-])c1cccc(-n2cc(C(c3c[nH]c4ccc(Br)cc34)c3c[nH]c4ccc(Br)cc34)nn2)c1", "values": [{"measurement": "Activity", "setting": "Bacillus subtilis", "value": ">70", "unit": "%"}, {"measurement": "IC50", "setting": "[3]", "value": 6.25, "unit": "µg/mL"}, {"measurement": "IC90", "setting": "[3]", "value": "> 30", "unit": "µg/mL"}, {"measurement": "Activity", "setting": "[1]", "value": ">87.18", "unit": "%"}, {"measurement": "IC50", "setting": "[4]", "value": 2.56, "unit": "µg/mL"}, {"measurement": "IC90", "setting": "[4]", "value": "> 30", "unit": "µg/mL"}, {"measurement": "Activity", "setting": "[2]", "value": ">87.18", "unit": "%"}]}
{"smiles": "O=[N+]([O-])c1ccc(-n2cc(C(c3c[nH]c4ccc(Br)cc34)c3c[nH]c4ccc(Br)cc34)nn2)cc1", "values": [{"measurement": "IC50", "setting": "[3]", "value": 14.8, "unit": "µg/mL"}, {"measurement": "IC90", "setting": "[3]", "value": "> 30", "unit": "µg/mL"}, {"measurement": "Activity", "setting": "[1]", "value": ">87.18", "unit": "%"}, {"measurement": "IC50", "setting": "[4]", "value": 2.96, "unit": "µg/mL"}, {"measurement": "IC90", "setting": "[4]", "value": "> 30", "unit": "µg/mL"}, {"measurement": "Activity", "setting": "[2]", "value": ">87.18", "unit": "%"}]}
{"smiles": "CO[C@H]1/C=C/O[C@@]2(C)Oc3c(C)c(O)c4c(O)c(c(/C=N/N5CCN(C)CC5)c(O)c4c3C2=O)NC(=O)/C(C)=C\\C=C\\[C@H](C)[C@H](O)[C@@H](C)[C@@H](O)[C@@H](C)[C@H](OC(C)=O)[C@@H]1C", "note": "[RIFAMPIN]", "values": [{"measurement": "IC50", "setting": "[3]", "value": 0.02, "unit": "µg/mL"}, {"measurement": "IC90", "setting": "[3]", "value": 0.53, "unit": "µg/mL"}, {"measurement": "IC90", "setting": "[4]", "value": 0.8, "unit": "µg/mL"}]}
{"smiles": "Clc1ccc(-n2cc(C(c3c[nH]c4ccccc34)c3c[nH]c4ccccc34)nn2)cc1", "values": [{"measurement": "Activity", "setting": "[1]", "value": "Active"}, {"measurement": "Activity", "setting": "[2]", "value": "Active"}]}
{"smiles": "O=[N+]([O-])c1ccc(-n2cc(C(c3c[nH]c4ccccc34)c3c[nH]c4ccccc34)nn2)cc1", "values": [{"measurement": "Activity", "setting": "[1]", "value": "Active"}, {"measurement": "Activity", "setting": "[2]", "value": "Active"}]}
{"smiles": "CC(=O)Nc1ccc(-n2cc(C(c3c[nH]c4ccccc34)c3c[nH]c4ccccc34)nn2)cc1", "values": [{"measurement": "Activity", "setting": "[1]", "value": "Active"}, {"measurement": "Activity", "setting": "[2]", "value": "Active"}]}
{"smiles": "COc1ccc(-n2cc(C(c3c[nH]c4ccc(Br)cc34)c3c[nH]c4ccc(Br)cc34)nn2)cc1", "values": [{"measurement": "Activity", "setting": "[1]", "value": ">88.22", "unit": "%"}, {"measurement": "Activity", "setting": "[2]", "value": ">88.22", "unit": "%"}]}
{"smiles": "COc1ccccc1-n1cc(C(c2c[nH]c3ccccc23)c2c[nH]c3ccccc23)nn1", "values": [{"measurement": "Activity", "setting": "[1]", "value": "Active"}, {"measurement": "Activity", "setting": "[2]", "value": "Active"}]}
{"smiles": "Brc1ccc2[nH]cc(C(c3cn(-c4ccccc4)nn3)c3c[nH]c4ccc(Br)cc34)c2c1", "values": [{"measurement": "Activity", "setting": "Bacillus subtilis", "value": ">70", "unit": "%"}, {"measurement": "IC50", "setting": "[3]", "value": 2.19, "unit": "µg/mL"}, {"measurement": "IC90", "setting": "[3]", "value": 30, "unit": "µg/mL"}, {"measurement": "Activity", "setting": "[1]", "value": ">87.18", "unit": "%"}, {"measurement": "IC50", "setting": "[4]", "value": 1.55, "unit": "µg/mL"}, {"measurement": "IC90", "setting": "[4]", "value": 9.39, "unit": "µg/mL"}, {"measurement": "Activity", "setting": "[2]", "value": ">87.18", "unit": "%"}]}
{"smiles": "c1ccc(-n2cc(C(c3c[nH]c4ccccc34)c3c[nH]c4ccccc34)nn2)cc1", "values": [{"measurement": "Activity", "setting": "[1]", "value": "Active"}, {"measurement": "Activity", "setting": "[2]", "value": "Active"}]}
{"smiles": "CC(=O)Nc1ccc(-n2cc(C(c3c[nH]c4ccc(Br)cc34)c3c[nH]c4ccc(Br)cc34)nn2)cc1", "values": [{"measurement": "Activity", "setting": "Bacillus subtilis", "value": ">70", "unit": "%"}, {"measurement": "IC50", "setting": "[3]", "value": 1.52, "unit": "µg/mL"}, {"measurement": "IC90", "setting": "[3]", "value": 6.16, "unit": "µg/mL"}, {"measurement": "Activity", "setting": "[1]", "value": ">87.18", "unit": "%"}, {"measurement": "IC50", "setting": "[4]", "value": 1, "unit": "µg/mL"}, {"measurement": "IC90", "setting": "[4]", "value": 3, "unit": "µg/mL"}, {"measurement": "Activity", "setting": "[2]", "value": ">87.18", "unit": "%"}]}
{"smiles": "COc1ccccc1-n1cc(C(c2c[nH]c3ccc(Br)cc23)c2c[nH]c3ccc(Br)cc23)nn1", "values": [{"measurement": "Activity", "setting": "[1]", "value": "Active"}, {"measurement": "Activity", "setting": "[2]", "value": "Active"}]}
{"smiles": "Cc1ccc(-n2cc(C(c3c[nH]c4ccccc34)c3c[nH]c4ccccc34)nn2)cc1", "values": [{"measurement": "Activity", "setting": "[1]", "value": "Active"}, {"measurement": "Activity", "setting": "[2]", "value": "Active"}]}
{"smiles": "Clc1cccc(-n2cc(C(c3c[nH]c4ccccc34)c3c[nH]c4ccccc34)nn2)c1", "values": [{"measurement": "IC50", "setting": "[3]", "value": 2.04, "unit": "µg/mL"}, {"measurement": "IC90", "setting": "[3]", "value": "> 30", "unit": "µg/mL"}, {"measurement": "Activity", "setting": "[1]", "value": ">87.18", "unit": "%"}, {"measurement": "IC50", "setting": "[4]", "value": 0.37, "unit": "µg/mL"}, {"measurement": "IC90", "setting": "[4]", "value": "> 30", "unit": "µg/mL"}, {"measurement": "Activity", "setting": "[2]", "value": ">87.18", "unit": "%"}]}
{"smiles": "O=[N+]([O-])c1ccccc1-n1cc(C(c2c[nH]c3ccccc23)c2c[nH]c3ccccc23)nn1", "values": [{"measurement": "Activity", "setting": "[1]", "value": "Active"}, {"measurement": "Activity", "setting": "[2]", "value": "Active"}]}
{"smiles": "Clc1cccc(-n2cc(C(c3c[nH]c4ccc(Br)cc34)c3c[nH]c4ccc(Br)cc34)nn2)c1", "values": [{"measurement": "Activity", "setting": "Staphylococcus aureus", "value": 71.77, "unit": "%"}, {"measurement": "IC50", "setting": "[3]", "value": 0.22, "unit": "µg/mL"}, {"measurement": "IC90", "setting": "[3]", "value": 13.5, "unit": "µg/mL"}, {"measurement": "Activity", "setting": "[1]", "value": ">87.18", "unit": "%"}, {"measurement": "IC50", "setting": "[4]", "value": 0.12, "unit": "µg/mL"}, {"measurement": "IC90", "setting": "[4]", "value": 9.84, "unit": "µg/mL"}, {"measurement": "Activity", "setting": "[2]", "value": ">87.18", "unit": "%"}]}
{"smiles": "Cc1ccc(-n2cc(C(c3c[nH]c4ccc(Br)cc34)c3c[nH]c4ccc(Br)cc34)nn2)cc1", "values": [{"measurement": "Activity", "setting": "[1]", "value": "Active"}, {"measurement": "Activity", "setting": "[2]", "value": "Active"}]}
{"smiles": "O=[N+]([O-])c1ccccc1-n1cc(C(c2c[nH]c3ccc(Br)cc23)c2c[nH]c3ccc(Br)cc23)nn1", "values": [{"measurement": "IC50", "setting": "[3]", "value": 2.27, "unit": "µg/mL"}, {"measurement": "IC90", "setting": "[3]", "value": "> 30", "unit": "µg/mL"}, {"measurement": "Activity", "setting": "[1]", "value": ">87.18", "unit": "%"}, {"measurement": "IC50", "setting": "[4]", "value": 1, "unit": "µg/mL"}, {"measurement": "IC90", "setting": "[4]", "value": 30, "unit": "µg/mL"}, {"measurement": "Activity", "setting": "[2]", "value": ">87.18", "unit": "%"}]}
